Assay results published in ChEMBL document CHEMBL1212781, “VIM-19, a metallo-beta-lactamase with increased carbapenemase activity from Escherichia coli and Klebsiella pneumoniae” (2010).
In brackets after ≈: the same amount, converted by molar mass.

Columns and labels:
Assay type in all cases: functional
[1] = tested on: Escherichia coli; assay: Antimicrobial activity in Escherichia coli J53 strain
Procedure, shortened: (§1)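 MICs were determined by Etest on Mueller-Hinton agar plates incubated at 37°C. Susceptibility was interpreted according to CLSI guidelines.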

[2] = tested on: Escherichia coli; assay: microbe, parasite or virus in culture; settings: TOP10
[3] = tested on: Escherichia coli; assay: microbe, parasite or virus in culture; settings: TOP10; remark: listed apart in the source
[4] = tested on: Escherichia coli; assay: Antimicrobial activity in Escherichia coli TOP10 strain; procedure, shortened: as §1
[5] = tested on: Escherichia coli; assay: Antimicrobial activity in Escherichia coli DIH-1 expressing beta-lactamase VIM-19 by Etest
Procedure, shortened: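 MICs read by Etest on Mueller-Hinton agar incubated at 37°C. Susceptibility was categorized according to CLSI guidelines. Transconjugants were obtained in E. coli J53 by liquid mating at 37°C, with selection on agar containing amoxicillin (50 μg/ml) and azide (100 μg/ml).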

[6] = tested on: Escherichia coli; assay: Antimicrobial activity in Escherichia coli J53 transconjugate with Escherichia coli DIH-1 expressing natural plasmid containing beta-lactamase VIM-19
Procedure, shortened: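 Transconjugants came from liquid mating-out at 37°C with azide-resistant E. coli J53 as recipient, selected on agar with amoxicillin (50 μg/ml) plus azide (100 μg/ml). MICs were then read by Etest on Mueller-Hinton agar at 37°C and interpreted per CLSI.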

[7] = tested on: Klebsiella pneumoniae; assay: Antimicrobial activity in Klebsiella pneumoniae DIH-2 clinical isolate expressing beta-lactamase VIM-19 by Etest
[8] = tested on: Escherichia coli; assay: microbe, parasite or virus in culture; settings: TOP10; remark: listed apart in the source
[9] = tested on: Escherichia coli; assay: microbe, parasite or virus in culture; settings: TOP10; remark: listed apart in the source

| Structure (SMILES) | MIC [1] | MIC [2] | MIC [3] | MIC [4] | MIC [5] | MIC [6] | MIC [7] | MIC [8] | MIC [9] |
| --- | --- | --- | --- | --- | --- | --- | --- | --- | --- |
| CO/N=C(\C(=O)N[C@@H]1C(=O)N2C(C(=O)O)=C(COC(N)=O)CS[C@H]12)c1ccco1 [CEFUROXIME] | 4 µg/mL (≈ 9.43 µM) | > 512 µg/mL | > 512 µg/mL | 2 µg/mL (≈ 4.71 µM) | > 512 µg/mL | > 512 µg/mL | > 512 µg/mL |  |  |
| C[C@@H](O)[C@H]1C(=O)N2C(C(=O)O)=C(SCCNC=N)C[C@H]12 [IMIPENEM ANHYDROUS] |  |  |  |  |  | 4 µg/mL (≈ 13.4 µM) | 8 µg/mL (≈ 26.7 µM) |  |  |
| C[C@@H](O)[C@H]1C(=O)N2C(C(=O)O)=C(S[C@@H]3CN[C@H](C(=O)N(C)C)C3)[C@H](C)[C@H]12 [MEROPENEM] | 0.016 µg/mL (≈ 0.0417 µM) | 1 µg/mL (≈ 2.61 µM) | 1 µg/mL (≈ 2.61 µM) | 0.016 µg/mL (≈ 0.0417 µM) |  | 0.5 µg/mL (≈ 1.3 µM) | 4 µg/mL (≈ 10.4 µM) | 0.25 µg/mL (≈ 0.652 µM) | 0.25 µg/mL (≈ 0.652 µM) |
